Paper PMC9111184 (Current Research in Pharmacology and Drug Discovery, 2022)

Columns and labels:
Caco-2 cells = experiment: FTIR analysis of treated cells; format: cell-based, Human; conditions: phenolic compounds 1 mM, 24 h
Outline: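 Cell suspension at ~1.2 × 10^6 cells/mL was seeded onto CaF2 windows and left overnight. Cells were then exposed 24 h to phenolic test compounds at 1 mM or another test compound at 100 μM; untreated cells served as control. FTIR spectra covered 900–3000 cm−1 at 4 cm−1 resolution, averaging 128 scans, and were normalized to Amide II. Spectra were Savitsky-Golay smoothed (eight points) and second-derivative processed; 4 replicates.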

Caco-2 cell monolayers = format: cell-based, Human; conditions: relative to cholesterol alone, 24 h
Outline: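 Caco-2 seeded at 2–4 x 10^4 cells/cm2 on transwell inserts (0.4 μm pore) and grown 16 days into monolayers. TEER was read before and after; monolayers above […] were accepted. Test compound was added apically in DMEM together with 5 mM cholesterol, with plain DMEM basolateral. After 24 h at 37 °C, 5% CO2, both sides were sampled for RP-HPLC-DAD. Cholesterol permeation % = amount transported/initial apical amount.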

Permeability = format: in vitro ADME; conditions: human, Caco-2
Outline: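 Monolayers were Caco-2 grown 16 days on 0.4 μm-pore transwell inserts after seeding at 2–4 x 10^4 cells/cm2, with TEER above 250 Ω/cm2 checked before and after. Test compound in DMEM containing 5 mM cholesterol went apically and DMEM basolaterally for 24 h, 37 °C, 5% CO2. Both compartments were quantified by RP-HPLC-DAD. Papp = (dQ/dt)/(A × C0), using basolateral appearance rate, membrane area and initial concentration.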

[1] = MTT cytotoxicity on Caco-2 cell line; format: cell-based; conditions: human, Caco-2 cells
Outline: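 MTT viability test: 2 × 10^4 cells per well, pre-incubated 48 h at 37 °C, 5% CO2. Test compound in FBS-free DMEM was added at 0.025–1 mg/mL (phenolic acids) or 0.1–1 mM (other compound) for 24 h, then MTT reagent. Absorbance was read at 595 nm minus 630 nm, and viability expressed as % of untreated control; eight replicates per concentration.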

## O=C(/C=C/c1ccc(O)c(O)c1)O[C@@H]1C[C@](O)(C(=O)O)C[C@@H](O)[C@H]1O [ChA, chlorogenic acid]
Caco-2 cells
  Change of band at 1081 cm−1 relative to control: increase
Caco-2 cells; Ezetimibe 100 μM
  Change of bands at 965, 1081 and 1240 cm−1 (DNA bands) relative to control: decrease
Caco-2 cell monolayers
  Decrease in cholesterol permeability: 80.29%
Permeability
  Papp at 24 h: 1.38 ×10⁻⁶ cm/s

## O=C1[C@H](CC[C@H](O)c2ccc(F)cc2)[C@@H](c2ccc(O)cc2)N1c1ccc(F)cc1 [EZ, ezetimibe, reference compound]
Caco-2 cell monolayers
  Decrease in cholesterol permeability: 96.60%
[1]
  IC50 at 24 h: 228 µM
Permeability
  Papp at 24 h: 2.94 ×10⁻⁶ cm/s

## O=C(/C=C/c1ccc(O)c(O)c1)O[C@H](Cc1ccc(O)c(O)c1)C(=O)O [RA, rosmarinic acid]
Caco-2 cells; Ezetimibe 100 μM
  Change of bands at 965, 1081 and 1240 cm−1 (DNA bands) relative to control: decrease
  Change of random coil structures at 1650 cm−1 vs untreated cells: increase
  Change of β-sheets band area at ∼1637 and 1683 cm−1 vs untreated cells: increase
Caco-2 cell monolayers
  Decrease in cholesterol permeability: 85.65%
Permeability
  Papp at 24 h: 1.68 ×10⁻⁶ cm/s

## O=C(O)/C=C/c1cccc(O)c1 [m-CA, m-coumaric acid]
Caco-2 cells; Ezetimibe 100 μM
  Change of bands at 965, 1081 and 1240 cm−1 (DNA bands) relative to control: decrease
  Change of β-sheets band area at ∼1637 and 1683 cm−1 vs untreated cells: didn't show any changes
Caco-2 cell monolayers
  Decrease in cholesterol permeability: 77.70%
